According to ChEMBL document CHEMBL2157922, “Synthesis and antifungal activity of diverse C-2 pyridinyl and pyridinylvinyl substituted quinolines” (2012):
Values after ≈ are worked out from the molar mass of the structure shown. Each block holds one molecule with its values, some of them ahead of it.

Tests used:
[1] = test system: Saccharomyces cerevisiae; assay: Antifungal activity against Saccharomyces cerevisiae ATCC 9763 after 48 hrs by broth microdilution technique; format: functional; conditions: ATCC 9763, 48 h
Procedure, shortened: (§1)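 Yeasts were tested by CLSI broth microdilution in RPMI-1640 buffered to pH 7.0 with MOPS, with compound from 250 down to 0.98 in DMSO stocks. Trays were held at 30 °C in a moist, dark chamber. MIC100, the lowest concentration giving total visual inhibition against the growth control, was read by eye at 48 h.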

[2] = test system: Candida albicans; assay: Antifungal activity against Candida albicans ATCC 10231 after 48 hrs by broth microdilution technique; format: functional; conditions: ATCC 10231, 48 h; procedure, shortened: as §1
[3] = test system: Nannizzia gypsea; assay: Antifungal activity against Microsporum gypseum CCC 115 after 48 hrs by broth microdilution technique; format: functional; conditions: CCC 115, 48 h
Procedure, shortened: (§2)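 Moulds and dermatophytes were run by CLSI broth microdilution in MOPS-buffered RPMI-1640 at pH 7.0. Aspergillus was incubated at 30 °C and dermatophytes at 28–30 °C, in a moist, dark chamber. MIC100, the lowest concentration with no visible growth, was read visually at a time set by growth of the control fungus.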

[4] = test system: Trichophyton rubrum; assay: Antifungal activity against Trichophyton rubrum CCC 113 after 48 hrs by broth microdilution technique; format: functional; conditions: CCC 113, 48 h
[5] = test system: Aspergillus niger; assay: Antifungal activity against Aspergillus niger ATCC 9029 after 48 hrs by broth microdilution technique; format: functional; conditions: ATCC 9029, 48 h; procedure, shortened: as §2
[6] = test system: Aspergillus flavus; assay: Antifungal activity against Aspergillus flavus ATCC 9170 after 48 hrs by broth microdilution technique; format: functional; conditions: ATCC 9170, 48 h; procedure, shortened: as §2
[7] = test system: Aspergillus fumigatus; assay: Antifungal activity against Aspergillus fumigatus ATCC 26934 after 48 hrs by broth microdilution technique; format: functional; conditions: ATCC 26934, 48 h; procedure, shortened: as §2
[8] = test system: Trichophyton mentagrophytes; assay: Antifungal activity against Trichophyton mentagrophytes ATCC 9972 after 48 hrs by broth microdilution technique; format: functional; conditions: ATCC 9972, 48 h; procedure, shortened: as §2
[9] = test system: Cryptococcus neoformans; assay: Antifungal activity against Cryptococcus neoformans ATCC 32264 after 48 hrs by broth microdilution technique; format: functional; conditions: ATCC 32264, 48 h; procedure, shortened: as §1
[10] = test system: Pichia kudriavzevii; assay: Antifungal activity against Candida krusei CCC 117 after 48 hrs by broth microdilution technique; format: functional; conditions: CCC 117, 48 h
[11] = test system: Nakaseomyces glabratus; assay: Antifungal activity against Candida glabrata CCC 115 after 48 hrs by broth microdilution technique; format: functional; conditions: CCC 115, 48 h
[12] = test system: Candida tropicalis; assay: Antifungal activity against Candida tropicalis CCC 131 after 48 hrs by broth microdilution technique; format: functional; conditions: CCC 131, 48 h
[13] = test system: Candida albicans; assay: Antifungal activity against Candida albicans CCC 128 after 48 hrs by broth microdilution technique; format: functional; conditions: CCC 128, 48 h
[14] = test system: Candida albicans; assay: Antifungal activity against Candida albicans CCC 126 after 48 hrs by broth microdilution technique; format: functional; conditions: CCC 126, 48 h
[15] = test system: Cryptococcus neoformans; assay: Antifungal activity against Cryptococcus neoformans IM 983036 after 48 hrs by broth microdilution technique; format: functional; conditions: IM 983036, 48 h
Procedure, shortened: (§3)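 C. neoformans was tested by 96-well RPMI-1640 microdilution, with DMSO-matched growth and sterility control wells. Plates were incubated 48 h at 30 °C in a moist, dark chamber and read at OD405. % inhibition = 100 − (CTW − SCW)/(GCW − SCW), in duplicate. For the clinical isolates, MIC80 and MIC50 are the lowest concentrations giving 80% and 50% inhibition.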

[16] = test system: Cryptococcus neoformans; assay: Antifungal activity against Cryptococcus neoformans IM 972724 after 48 hrs by broth microdilution technique; format: functional; conditions: IM 972724, 48 h; procedure, shortened: as §3
[17] = test system: Cryptococcus neoformans; assay: Antifungal activity against Cryptococcus neoformans IM 972751 after 48 hrs by broth microdilution technique; format: functional; conditions: IM 972751, 48 h; procedure, shortened: as §3
[18] = test system: Candida albicans; assay: Antifungal activity against Candida albicans CCC 130 after 24 hrs by broth microdilution technique; conditions: CCC 130, 24 h
[19] = test system: Candida albicans; assay: Antifungal activity against Candida albicans CCC 129 after 48 hrs by broth microdilution technique; format: functional; conditions: CCC 129, 48 h
[20] = test system: Candida albicans; assay: Antifungal activity against Candida albicans CCC 130 after 48 hrs by broth microdilution technique; format: functional; conditions: CCC 130, 48 h
[21] = test system: Candida albicans; assay: Antifungal activity against Candida albicans CCC 127 after 48 hrs by broth microdilution technique; format: functional; conditions: CCC 127, 48 h
[22] = test system: Cryptococcus neoformans; assay: Antifungal activity against Cryptococcus neoformans IM 00319 after 48 hrs by broth microdilution technique; format: functional; conditions: IM 00319, 48 h; procedure, shortened: as §3
[23] = test system: Cryptococcus neoformans; assay: Antifungal activity against Cryptococcus neoformans ATCC 32264 at 31.2 ug/ml after 48 hrs; format: functional; conditions: ATCC 32264, 48 h; procedure, shortened: as §3
[24] = test system: Candida albicans; assay: Antifungal activity against Candida albicans CCC 125 after 48 hrs by broth microdilution technique; format: functional; conditions: CCC 125, 48 h
[25] = test system: Cryptococcus neoformans; assay: Antifungal activity against Cryptococcus neoformans IM 042074 after 48 hrs by broth microdilution technique; format: functional; conditions: IM 042074, 48 h; procedure, shortened: as §3
[26] = test system: Candida parapsilosis; assay: Antifungal activity against Candida parapsilosis CCC 124 after 48 hrs by broth microdilution technique; format: functional; conditions: Lodderomyces parapsilosis, CCC 124, 48 h
[27] = test system: Cryptococcus neoformans; assay: Antifungal activity against Cryptococcus neoformans IM 983040 after 48 hrs by broth microdilution technique; format: functional; conditions: IM 983040, 48 h; procedure, shortened: as §3

MIC [1]: 250 µg/mL (≈ 1080 µM)
MIC [2]: 250 µg/mL (≈ 1080 µM)
MIC [3]: 62 µg/mL (≈ 267 µM)
MIC [4]: 62 µg/mL (≈ 267 µM)
MIC [5]: 125 µg/mL (≈ 538 µM)
MIC [6]: 125 µg/mL (≈ 538 µM)
MIC [7]: 125 µg/mL (≈ 538 µM)
MIC [8]: 62 µg/mL (≈ 267 µM)
MIC [9]: 125 µg/mL (≈ 538 µM)
Compound: C(=C\c1ccc2ccccc2n1)/c1cccnc1
MFC [1]: > 250 µg/mL
MFC [2]: > 250 µg/mL
MFC [3]: 250 µg/mL (≈ 1080 µM)
MFC [4]: 250 µg/mL (≈ 1080 µM)
MFC [5]: > 250 µg/mL
MFC [6]: > 250 µg/mL
MFC [7]: > 250 µg/mL
MFC [8]: 250 µg/mL (≈ 1080 µM)
MFC [9]: 250 µg/mL (≈ 1080 µM)

MIC [1]: > 250 µg/mL
MIC [2]: > 250 µg/mL
MIC [3]: 31 µg/mL (≈ 129 µM)
MIC [4]: 31 µg/mL (≈ 129 µM)
MIC [5]: > 250 µg/mL
MIC [6]: > 250 µg/mL
MIC [7]: > 250 µg/mL
MIC [8]: 31 µg/mL (≈ 129 µM)
MIC [9]: 62 µg/mL (≈ 258 µM)
Compound: Clc1ccc2nc(-c3cccnc3)ccc2c1
MFC [3]: 125 µg/mL (≈ 519 µM)
MFC [4]: 125 µg/mL (≈ 519 µM)
MFC [8]: 125 µg/mL (≈ 519 µM)
MFC [9]: 125 µg/mL (≈ 519 µM)

MIC [1]: > 250 µg/mL
MIC [2]: > 250 µg/mL
MIC [3]: 62 µg/mL (≈ 276 µM)
MIC [4]: 62 µg/mL (≈ 276 µM)
MIC [5]: 250 µg/mL (≈ 1110 µM)
MIC [6]: 125 µg/mL (≈ 557 µM)
MIC [7]: 125 µg/mL (≈ 557 µM)
MIC [8]: 62 µg/mL (≈ 276 µM)
MIC [9]: 62 µg/mL (≈ 276 µM)
Compound: Fc1ccc2nc(-c3cccnc3)ccc2c1
MFC [3]: 62 µg/mL (≈ 276 µM)
MFC [4]: 62 µg/mL (≈ 276 µM)
MFC [5]: > 250 µg/mL
MFC [6]: 250 µg/mL (≈ 1110 µM)
MFC [7]: 250 µg/mL (≈ 1110 µM)
MFC [8]: 62 µg/mL (≈ 276 µM)
MFC [9]: 250 µg/mL (≈ 1110 µM)

MIC50 [10]: 31.2 µg/mL (≈ 142 µM)
MIC80 [10]: 62.5 µg/mL (≈ 284 µM)
MIC50 [11]: 7.8 µg/mL (≈ 35.4 µM)
MIC80 [11]: 15.6 µg/mL (≈ 70.8 µM)
MIC50 [12]: 15.6 µg/mL (≈ 70.8 µM)
MIC80 [12]: 125 µg/mL (≈ 567 µM)
MIC [1]: 62 µg/mL (≈ 281 µM)
MIC50 [13]: 31.2 µg/mL (≈ 142 µM)
MIC80 [13]: 125 µg/mL (≈ 567 µM)
MIC [2]: 125 µg/mL (≈ 567 µM)
MIC50 [2]: 15.6 µg/mL (≈ 70.8 µM)
MIC80 [2]: 31.2 µg/mL (≈ 142 µM)
MIC [3]: 62 µg/mL (≈ 281 µM)
MIC50 [14]: 31.2 µg/mL (≈ 142 µM)
MIC80 [14]: 62.5 µg/mL (≈ 284 µM)
MIC50 [15]: 31.2 µg/mL (≈ 142 µM)
MIC80 [15]: 62.5 µg/mL (≈ 284 µM)
MIC50 [16]: 15.6 µg/mL (≈ 70.8 µM)
MIC80 [16]: 31.2 µg/mL (≈ 142 µM)
MIC [4]: 62 µg/mL (≈ 281 µM)
MIC50 [17]: 7.8 µg/mL (≈ 35.4 µM)
MIC80 [17]: 31.2 µg/mL (≈ 142 µM)
MIC50 [18]: 62.5 µg/mL (≈ 284 µM)
MIC [5]: 125 µg/mL (≈ 567 µM)
MIC50 [19]: 62.5 µg/mL (≈ 284 µM)
MIC80 [19]: 125 µg/mL (≈ 567 µM)
MIC80 [20]: 125 µg/mL (≈ 567 µM)
MIC50 [21]: 31.2 µg/mL (≈ 142 µM)
MIC80 [21]: 125 µg/mL (≈ 567 µM)
MIC50 [22]: 15.6 µg/mL (≈ 70.8 µM)
MIC80 [22]: 31.2 µg/mL (≈ 142 µM)
MIC [6]: 62 µg/mL (≈ 281 µM)
MIC50 [24]: 31.2 µg/mL (≈ 142 µM)
MIC80 [24]: 125 µg/mL (≈ 567 µM)
MIC50 [25]: 15.6 µg/mL (≈ 70.8 µM)
MIC80 [25]: 31.2 µg/mL (≈ 142 µM)
MIC50 [26]: 7.8 µg/mL (≈ 35.4 µM)
MIC80 [26]: 31.2 µg/mL (≈ 142 µM)
MIC [7]: 62 µg/mL (≈ 281 µM)
MIC50 [27]: 7.8 µg/mL (≈ 35.4 µM)
MIC80 [27]: 31.2 µg/mL (≈ 142 µM)
MIC [8]: 62 µg/mL (≈ 281 µM)
MIC [9]: 62 µg/mL (≈ 281 µM)
MIC50 [9]: 7.8 µg/mL (≈ 35.4 µM)
MIC80 [9]: 31.2 µg/mL (≈ 142 µM)
Compound: Cc1ccc2nc(-c3ccncc3)ccc2c1
MFC [1]: 125 µg/mL (≈ 567 µM)
MFC [2]: 250 µg/mL (≈ 1130 µM)
MFC [3]: 62 µg/mL (≈ 281 µM)
MFC [4]: 62 µg/mL (≈ 281 µM)
MFC [5]: 250 µg/mL (≈ 1130 µM)
MFC [6]: 125 µg/mL (≈ 567 µM)
inhibition at 31.2 µg/mL [23]: 80%
MFC [7]: 125 µg/mL (≈ 567 µM)
MFC [8]: 62 µg/mL (≈ 281 µM)
MFC [9]: 125 µg/mL (≈ 567 µM)

MIC [1]: > 250 µg/mL
MIC [2]: > 250 µg/mL
MIC [3]: 125 µg/mL (≈ 519 µM)
MIC [4]: 125 µg/mL (≈ 519 µM)
MIC [5]: > 250 µg/mL
MIC [6]: > 250 µg/mL
MIC [7]: > 250 µg/mL
MIC [8]: 125 µg/mL (≈ 519 µM)
MIC [9]: 125 µg/mL (≈ 519 µM)
Compound: Clc1ccc2nc(-c3ccncc3)ccc2c1
MFC [3]: 125 µg/mL (≈ 519 µM)
MFC [4]: 125 µg/mL (≈ 519 µM)
MFC [8]: 125 µg/mL (≈ 519 µM)
MFC [9]: 250 µg/mL (≈ 1040 µM)
